Reference: ChEMBL document CHEMBL4266041, “Hydroxybiphenylamide GroEL/ES Inhibitors Are Potent Antibacterials against Planktonic and Biofilm Forms of Staphylococcus aureus” (J Med Chem, 2018)

Test system: not listed separately
Assay: Inhibition of refolded MDH (unknown origin) preincubated with Escherichia coli GroEL/GroES for 45 mins in absence of compound followed by compound addition and measured for 20 to 35 mins by spectrometric analysis
Details: not given

Row | SMILES | IC50 [µM]
1 | COc1c(Br)cccc1C(=O)Nc1ccc(Sc2nc3ccccc3s2)cc1 | > 63
2 | O=C(Nc1ccccc1)c1cc(Br)cc(Br)c1 | > 63
3 | O=C(Nc1ccccc1)c1ccccc1O [SALICYLANILIDE] | > 63
4 | COc1c(Br)cc(Br)cc1C(=O)Nc1ccc(Sc2nc3ccccc3s2)c(Cl)c1 | > 63

Biological target: T1, E. coli GroEL/ES (Escherichia coli, UniProt P0A6F5)
Assay: Inhibition of Escherichia coli GroEL expressed in Escherichia coli DH5alpha/Escherichia coli GroES expressed in Escherichia coli BL21 (DE3) assessed as reduction in GroEL/GroES-mediated denatured rhodanese refolding after 45 mins by spectrometric analysis
Details: not given
How it was run: (§1)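 Uses E. coli GroEL/ES with a denatured MDH or rhodanese reporter. GroEL first forms a binary complex with the denatured reporter. Refolding is started by adding ATP and GroES, then reporter enzyme activity is read. DMSO is the negative control. IC50 values from replicate curves are log-averaged after ROUT outlier screening.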

T1 sequence (P0A6F5 whole entry, looked up): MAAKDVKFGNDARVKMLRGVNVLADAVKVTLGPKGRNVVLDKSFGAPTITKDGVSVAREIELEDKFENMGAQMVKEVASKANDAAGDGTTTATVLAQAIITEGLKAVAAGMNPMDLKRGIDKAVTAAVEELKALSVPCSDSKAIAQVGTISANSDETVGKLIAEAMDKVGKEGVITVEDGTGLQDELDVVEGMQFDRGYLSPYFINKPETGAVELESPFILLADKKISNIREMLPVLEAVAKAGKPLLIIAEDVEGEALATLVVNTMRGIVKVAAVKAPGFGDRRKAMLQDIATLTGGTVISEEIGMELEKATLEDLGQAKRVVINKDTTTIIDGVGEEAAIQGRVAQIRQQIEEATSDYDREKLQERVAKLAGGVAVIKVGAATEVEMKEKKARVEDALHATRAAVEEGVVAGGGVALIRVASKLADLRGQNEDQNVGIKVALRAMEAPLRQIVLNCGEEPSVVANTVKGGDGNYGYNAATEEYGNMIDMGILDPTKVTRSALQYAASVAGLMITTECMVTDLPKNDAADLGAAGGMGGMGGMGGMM

Row | SMILES | IC50 [µM]
5 | COc1c(Br)cccc1C(=O)Nc1ccc(Sc2nc3ccccc3s2)cc1 | > 100
6 | O=C(Nc1ccccc1)c1cc(Br)cc(Br)c1 | > 100
7 | O=C(Nc1ccccc1)c1ccccc1O [SALICYLANILIDE] | > 100
8 | COc1c(Br)cc(Br)cc1C(=O)Nc1ccc(Sc2nc3ccccc3s2)c(Cl)c1 | > 100

Biological target: T2, Thiosulfate sulfurtransferase (Homo sapiens, UniProt Q16762)
T2 sequence (Q16762 whole entry): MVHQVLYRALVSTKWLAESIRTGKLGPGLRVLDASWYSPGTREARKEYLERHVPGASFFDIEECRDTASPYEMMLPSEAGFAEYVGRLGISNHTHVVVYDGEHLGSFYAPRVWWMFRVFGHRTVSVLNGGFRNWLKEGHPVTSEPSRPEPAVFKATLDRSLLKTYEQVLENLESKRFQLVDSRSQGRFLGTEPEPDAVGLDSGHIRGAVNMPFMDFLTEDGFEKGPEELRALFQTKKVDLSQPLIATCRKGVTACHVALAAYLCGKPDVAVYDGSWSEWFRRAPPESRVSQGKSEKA
Assay: Inhibition of refolded rhodanese (unknown origin) preincubated with Escherichia coli GroEL/GroES for 60 mins in absence of compound followed by compound addition by spectrometric analysis
Details: not given

Row | SMILES | IC50 [µM]
9 | COc1c(Br)cccc1C(=O)Nc1ccc(Sc2nc3ccccc3s2)cc1 | > 100
10 | O=C(Nc1ccccc1)c1cc(Br)cc(Br)c1 | > 100
11 | O=C(Nc1ccccc1)c1ccccc1O [SALICYLANILIDE] | > 100
12 | COc1c(Br)cc(Br)cc1C(=O)Nc1ccc(Sc2nc3ccccc3s2)c(Cl)c1 | > 100

Test system: Klebsiella pneumoniae
Assay: Antibacterial activity against Klebsiella pneumoniae ATCC 13883 after 6 to 8 hrs by bacterial proliferation assay
Assay type: functional, organism-based
Details: not given
How it was run: (§2)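 Bacterial growth inhibition in liquid culture. The highest concentration tested was 100 µM. The mean was back-calculated from the average log value. Values above the top concentration were set 0.1 log unit higher.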

Row | SMILES | EC50 [µM]
13 | COc1c(Br)cccc1C(=O)Nc1ccc(Sc2nc3ccccc3s2)cc1 | > 100
14 | O=C(Nc1ccccc1)c1cc(Br)cc(Br)c1 | > 100
15 | O=C(Nc1ccccc1)c1ccccc1O [SALICYLANILIDE] | > 100
16 | COc1c(Br)cc(Br)cc1C(=O)Nc1ccc(Sc2nc3ccccc3s2)c(Cl)c1 | > 100

Test system: HEK293
Assay: Cytotoxicity against HEK293 cells assessed as reduction in cell viability after 48 hrs by Alamar Blue reporter assay
Details: human, hek293, 48 h

Row | SMILES | CC50 [µM]
17 | COc1c(Br)cccc1C(=O)Nc1ccc(Sc2nc3ccccc3s2)cc1 | > 100
18 | O=C(Nc1ccccc1)c1cc(Br)cc(Br)c1 | > 100
19 | O=C(Nc1ccccc1)c1ccccc1O [SALICYLANILIDE] | > 100
20 | COc1c(Br)cc(Br)cc1C(=O)Nc1ccc(Sc2nc3ccccc3s2)c(Cl)c1 | > 100

Test system: Staphylococcus aureus
Assay: Antibacterial activity against Staphylococcus aureus ATCC 25923 after 6 to 8 hrs by bacterial proliferation assay
Assay type: functional, organism-based
Details: not given

Row | SMILES | EC50 [µM]
21 | COc1c(Br)cccc1C(=O)Nc1ccc(Sc2nc3ccccc3s2)cc1 | > 100
22 | O=C(Nc1ccccc1)c1cc(Br)cc(Br)c1 | > 100
23 | O=C(Nc1ccccc1)c1ccccc1O [SALICYLANILIDE] | 28
24 | COc1c(Br)cc(Br)cc1C(=O)Nc1ccc(Sc2nc3ccccc3s2)c(Cl)c1 | > 100

Test system: Enterococcus faecium
Assay: Antibacterial activity against Enterococcus faecium ATCC 19434 after 24 hrs by bacterial proliferation assay
Assay type: functional, organism-based
Details: ATCC 19434, 24 h

Row | SMILES | EC50 [µM]
25 | COc1c(Br)cccc1C(=O)Nc1ccc(Sc2nc3ccccc3s2)cc1 | > 100
26 | O=C(Nc1ccccc1)c1cc(Br)cc(Br)c1 | > 100
27 | O=C(Nc1ccccc1)c1ccccc1O [SALICYLANILIDE] | > 100
28 | COc1c(Br)cc(Br)cc1C(=O)Nc1ccc(Sc2nc3ccccc3s2)c(Cl)c1 | > 100

Test system: Staphylococcus aureus
Assay: Antibacterial activity against methicillin-resistant Staphylococcus aureus ATCC BAA-44 after 6 to 8 hrs by bacterial proliferation assay
Assay type: functional, organism-based
Details: Staphylococcus aureus, ATCC BAA-44

Row | SMILES | EC50 [µM]
29 | COc1c(Br)cccc1C(=O)Nc1ccc(Sc2nc3ccccc3s2)cc1 | > 100
30 | O=C(Nc1ccccc1)c1cc(Br)cc(Br)c1 | > 100
31 | O=C(Nc1ccccc1)c1ccccc1O [SALICYLANILIDE] | 51
32 | COc1c(Br)cc(Br)cc1C(=O)Nc1ccc(Sc2nc3ccccc3s2)c(Cl)c1 | > 100

Test system: Enterobacter cloacae
Assay: Antibacterial activity against Enterobacter cloacae subsp. cloacae ATCC 13047 after 24 hrs by bacterial proliferation assay
Assay type: functional, organism-based
Details: subsp. cloacae ATCC 13047, 24 h
How it was run: as §2

Row | SMILES | EC50 [µM]
33 | COc1c(Br)cccc1C(=O)Nc1ccc(Sc2nc3ccccc3s2)cc1 | > 100
34 | O=C(Nc1ccccc1)c1cc(Br)cc(Br)c1 | > 100
35 | O=C(Nc1ccccc1)c1ccccc1O [SALICYLANILIDE] | > 100
36 | COc1c(Br)cc(Br)cc1C(=O)Nc1ccc(Sc2nc3ccccc3s2)c(Cl)c1 | > 100

Biological target: HSP60/HSP10 (Homo sapiens, UniProt P10809)
Assay: Inhibition of human N-terminal octa-His-tagged HSP60 expressed in Escherichia coli Rosetta(DE3) pLysS/human HSP10 expressed in Escherichia coli Rosetta(DE3) assessed as reduction in HSP60/HSP10-mediated denatured MDH refolding after 40 to 60 mins by spectrometric analysis
Details: not given
How it was run: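 Human HSP60/10 refolding of denatured MDH, run the same way as the GroEL/ES-dMDH assay. A binary complex of chaperonin and denatured MDH is formed, and refolding is started with ATP and HSP10. MDH activity is the read-out. DMSO is the negative control. IC50 values from replicate curves are log-averaged after ROUT outlier screening.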

Sequence of HSP60/HSP10 (P10809 whole entry): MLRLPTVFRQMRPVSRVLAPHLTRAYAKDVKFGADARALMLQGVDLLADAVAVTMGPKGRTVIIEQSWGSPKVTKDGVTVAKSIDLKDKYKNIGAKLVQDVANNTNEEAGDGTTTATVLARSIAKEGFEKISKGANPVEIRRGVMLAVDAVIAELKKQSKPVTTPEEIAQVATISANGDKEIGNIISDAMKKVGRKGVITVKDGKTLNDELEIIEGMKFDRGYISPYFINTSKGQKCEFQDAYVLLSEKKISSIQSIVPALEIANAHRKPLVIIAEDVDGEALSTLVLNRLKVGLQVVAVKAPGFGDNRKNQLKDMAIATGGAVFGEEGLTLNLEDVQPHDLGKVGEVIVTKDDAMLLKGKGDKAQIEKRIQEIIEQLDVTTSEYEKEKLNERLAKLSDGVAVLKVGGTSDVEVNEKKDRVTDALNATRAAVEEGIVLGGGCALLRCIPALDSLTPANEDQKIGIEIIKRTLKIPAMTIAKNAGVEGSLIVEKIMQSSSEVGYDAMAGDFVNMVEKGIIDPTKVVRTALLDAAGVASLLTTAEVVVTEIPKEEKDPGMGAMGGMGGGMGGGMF
Sequence of HSP60/HSP10 (P61604 whole entry, further chain): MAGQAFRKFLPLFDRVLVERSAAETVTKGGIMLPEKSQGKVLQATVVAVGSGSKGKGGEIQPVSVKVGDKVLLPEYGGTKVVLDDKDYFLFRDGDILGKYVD

Row | SMILES | IC50 [µM]
37 | COc1c(Br)cccc1C(=O)Nc1ccc(Sc2nc3ccccc3s2)cc1 | > 100
38 | O=C(Nc1ccccc1)c1cc(Br)cc(Br)c1 | > 100
39 | O=C(Nc1ccccc1)c1ccccc1O [SALICYLANILIDE] | > 100
40 | COc1c(Br)cc(Br)cc1C(=O)Nc1ccc(Sc2nc3ccccc3s2)c(Cl)c1 | > 100

Test system: Acinetobacter baumannii
Assay: Antibacterial activity against Acinetobacter baumannii ATCC 19606 after 24 hrs by bacterial proliferation assay
Assay type: functional, organism-based
Details: ATCC 19606 = CIP 70.34 = JCM 6841, 24 h
How it was run: as §2

Row | SMILES | EC50 [µM]
41 | COc1c(Br)cccc1C(=O)Nc1ccc(Sc2nc3ccccc3s2)cc1 | > 100
42 | O=C(Nc1ccccc1)c1cc(Br)cc(Br)c1 | > 100
43 | O=C(Nc1ccccc1)c1ccccc1O [SALICYLANILIDE] | > 100
44 | COc1c(Br)cc(Br)cc1C(=O)Nc1ccc(Sc2nc3ccccc3s2)c(Cl)c1 | > 100

Biological target: T1, E. coli GroEL/ES
Assay: Inhibition of Escherichia coli GroEL expressed in Escherichia coli DH5alpha/Escherichia coli GroES expressed in Escherichia coli BL21 (DE3) assessed as reduction in GroEL/GroES-mediated denatured MDH refolding after 20 to 40 mins by spectrometric analysis
Details: not given
How it was run: as §1

Row | SMILES | IC50 [µM]
45 | COc1c(Br)cccc1C(=O)Nc1ccc(Sc2nc3ccccc3s2)cc1 | > 100
46 | O=C(Nc1ccccc1)c1cc(Br)cc(Br)c1 | > 100
47 | O=C(Nc1ccccc1)c1ccccc1O [SALICYLANILIDE] | > 100
48 | COc1c(Br)cc(Br)cc1C(=O)Nc1ccc(Sc2nc3ccccc3s2)c(Cl)c1 | > 100

Test system: Pseudomonas aeruginosa
Assay: Antibacterial activity against Pseudomonas aeruginosa ATCC 10145 after 24 hrs by bacterial proliferation assay
Assay type: functional, organism-based
Details: ATCC 10145, 24 h
How it was run: as §2

Row | SMILES | EC50 [µM]
49 | COc1c(Br)cccc1C(=O)Nc1ccc(Sc2nc3ccccc3s2)cc1 | > 100
50 | O=C(Nc1ccccc1)c1cc(Br)cc(Br)c1 | > 100
51 | O=C(Nc1ccccc1)c1ccccc1O [SALICYLANILIDE] | > 100
52 | COc1c(Br)cc(Br)cc1C(=O)Nc1ccc(Sc2nc3ccccc3s2)c(Cl)c1 | > 100

Test system: not listed separately
Assay: Cytotoxicity against human THLE3 cells assessed as reduction in cell viability after 48 hrs by Alamar Blue reporter assay
Details: 48 h

Row | SMILES | CC50 [µM]
53 | COc1c(Br)cccc1C(=O)Nc1ccc(Sc2nc3ccccc3s2)cc1 | > 100
54 | O=C(Nc1ccccc1)c1cc(Br)cc(Br)c1 | > 100
55 | O=C(Nc1ccccc1)c1ccccc1O [SALICYLANILIDE] | 68
56 | COc1c(Br)cc(Br)cc1C(=O)Nc1ccc(Sc2nc3ccccc3s2)c(Cl)c1 | > 100
